The values below come from ChEMBL document CHEMBL2401735, “Synthesis and cytotoxicity of novel (thiazol-2-yl)hydrazine derivatives as promising anti-Candida agents” (Eur J Med Chem, 2013).

The nature of data set [1]: Cytotoxicity against human Hep2 cells assessed as cell survival fraction at 5 ug/ml after 24 hrs by trypan blue exclusion assay (reference value: 97 to 98%). It is filed as cell-based. Conditions: HEp-2 cells, read-out: Survival.
The test system of data set [2] is Candida albicans. As to the kind of experiment: Anticandida activity against Candida albicans clinical isolate assessed as growth inhibition after 24 hrs by broth microdilution method. It is filed as functional. In outline:
(§1)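 Clinical Candida isolates subcultured for purity and optimal growth before testing; compounds dissolved in DMSO. Broth microdilution per NCCLS in Sabouraud dextrose broth, serial dilutions, inoculum about 10³/mL, with growth control and medium-only control; 24 h incubation at 37 °C. MIC is the lowest concentration giving complete visible inhibition.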
In general terms: Broth dilution looks for growth in wells or tubes with falling amounts of substance.

Data set [3] concerns Staphylococcus warneri. The data set is described as follows: Antibacterial activity against Staphylococcus warneri assessed as growth inhibition after 18 to 22 hrs by broth microdilution method. Format: functional. The procedure, abridged: (§2)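 Bacterial isolates subcultured for purity, identified conventionally. Broth microdilution per NCCLS in Mueller-Hinton II broth; plates with growth control (no compound) and medium-only control, incubated 18-22 h at 35 °C. MIC taken as lowest concentration giving complete growth inhibition by unaided eye.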

The subject of data set [4] is Enterococcus faecalis. The data set is described as follows: Antibacterial activity against […] assessed as growth inhibition after 18 to 22 hrs by broth microdilution method. Format: functional. The procedure, abridged:
as §2

Data set [5] has as its system Streptococcus alpha-hemolyticus. As to the kind of experiment: Antibacterial activity against Streptococcus alpha-hemolyticus assessed as growth inhibition after 18 to 22 hrs by broth microdilution method.
A short description of data set [6]: Cytotoxicity against human Hep2 cells assessed as cell survival fraction at 0.005 ug/ml after 24 hrs by trypan blue exclusion assay (reference value: 97 to 98%). It is filed as cell-based. Conditions: HEp-2 cells, read-out: Survival.
Data set [7] concerns Staphylococcus aureus. The data set is described as follows: Antibacterial activity against Staphylococcus aureus assessed as growth inhibition after 18 to 22 hrs by broth microdilution method. Format: functional. The procedure, abridged: as §2
The subject of data set [8] is Pichia kudriavzevii. The data set is described as follows: Anticandida activity against Candida krusei clinical isolate assessed as growth inhibition after 24 hrs by broth microdilution method. Format: functional. In outline:
as §1

The nature of data set [9]: Cytotoxicity against human Hep2 cells assessed as cell survival fraction at 100 ug/ml after 24 hrs by trypan blue exclusion assay (reference value: 97 to 98%). It is filed as cell-based. Conditions: HEp-2 cells, read-out: Survival.
Data set [10] deals with [Candida] sake. The data set is described as follows: Anticandida activity against Candida sake clinical isolate assessed as growth inhibition after 24 hrs by broth microdilution method. It is filed as functional. Conditions: Fermentozyma sake. In outline:
as §1

The nature of data set [11]: Cytotoxicity against human Hep2 cells assessed as cell survival fraction at 0.5 ug/ml after 24 hrs by trypan blue exclusion assay (reference value: 97 to 98%). Format: cell-based. Conditions: HEp-2 cells, read-out: Survival.
Data set [12] can be described thus: Cytotoxicity against human Hep2 cells assessed as cell survival fraction at 0.05 ug/ml after 24 hrs by trypan blue exclusion assay (reference value: 97 to 98%). Format: cell-based. Conditions: HEp-2 cells, read-out: Survival.
Data set [13] concerns Enterobacter sp. The data set is described as follows: Antibacterial activity against Enterobacter spp. assessed as growth inhibition after 18 to 22 hrs by broth microdilution method. It is filed as functional. In outline:
as §2

A short description of data set [14]: Cytotoxicity against human Hep2 cells assessed as cell survival fraction at 10 ug/ml after 24 hrs by trypan blue exclusion assay (reference value: 97 to 98%). Format: cell-based. Conditions: HEp-2 cells, read-out: Survival.
The test system of data set [15] is Escherichia coli. The data set is described as follows: Antibacterial activity against Escherichia coli assessed as growth inhibition after 18 to 22 hrs by broth microdilution method. It is filed as functional. In outline:
as §2

Data set [16] has as its system Proteus mirabilis. As to the kind of experiment: Antibacterial activity against Proteus mirabilis assessed as growth inhibition after 18 to 22 hrs by broth microdilution method. Format: functional. In outline: as §2
Data set [17] relates to Candida tropicalis. As to the kind of experiment: Anticandida activity against Candida tropicalis clinical isolate assessed as growth inhibition after 24 hrs by broth microdilution method. It is filed as functional. The procedure, abridged:
as §1

Data set [18] in a line: Cytotoxicity against human Hep2 cells assessed as cell survival fraction at 50 ug/ml after 24 hrs by trypan blue exclusion assay (reference value: 97 to 98%). Conditions: HEp-2 cells, read-out: Survival. Format: cell-based.
Data set [19] relates to Candida parapsilosis. The data set is described as follows: Anticandida activity against Candida parapsilosis clinical isolate assessed as growth inhibition after 24 hrs by broth microdilution method. Format: functional. Conditions: Lodderomyces parapsilosis. The procedure, abridged:
as §1

Data set [20] concerns Klebsiella oxytoca. The data set is described as follows: Antibacterial activity against Klebsiella oxytoca assessed as growth inhibition after 18 to 22 hrs by broth microdilution method. Format: functional. The procedure, abridged:
as §2

Data set [21] relates to Nakaseomyces glabratus. As to the kind of experiment: Anticandida activity against Candida glabrata clinical isolate assessed as growth inhibition after 24 hrs by broth microdilution method. It is filed as functional. In outline:
as §1

Data set [22] in a line: Cytotoxicity against human Hep2 cells assessed as reduction of cell viability after 24 hrs by trypan blue exclusion assay. It is filed as cell-based. Conditions: HEp-2 cells. In outline: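 Hep2 cells in DMEM with 10% FBS, penicillin-streptomycin, 5% CO₂, 37 °C. Cells at 1 × 10⁵/mL exposed 24 h to seven concentrations (0.005-100 µg/mL), DMSO ≤0.5% final; controls were medium alone, DMSO, and 1 mM sodium nitroprusside. Cells scraped, allowed 30 min recovery, mixed 1:1 with 0.4% trypan blue, counted by hemocytometer by two operators.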

Broadly, the MIC is the smallest concentration in the dilution series that meets the test's criterion for growth inhibition. By CC50 is commonly meant the concentration giving 50% cytotoxicity.

Values after ≈ are worked out from the molar mass of the structure shown.

As to `CCC(CC)=NNc1nc(-c2ccc(C)cc2)cs1`, the viability at 24 h, 5 ug/ml in data set [1] was 84%. The MIC in [2] was 0.5 µg/mL (≈ 1.83 µM); in data set [3], above 256 µg/mL; in [4] it was above 256 µg/mL; in data set [5], above 256 µg/mL; in [7] it was above 256 µg/mL; in data set [8] it was 2 µg/mL (≈ 7.32 µM). Further, the MIC was 2 µg/mL (≈ 7.32 µM) in data set [10]; above 256 µg/mL in data set [13]; above 256 µg/mL in [15]; above 256 µg/mL in data set [16]; 2 µg/mL (≈ 7.32 µM) in data set [17]; 2 µg/mL (≈ 7.32 µM) in data set [19]. Moreover, the MIC in data set [20] was above 256 µg/mL; in data set [21], 0.25 µg/mL (≈ 0.914 µM). Moreover, in data set [6], the viability at 24 h, 0.005 ug/ml was determined as 94.6%. In addition, the viability at 24 h, 100 ug/ml in data set [9] came out at 77%. The viability at 24 h, 0.5 ug/ml in [11] amounted to 86%. Further, the viability at 24 h, 0.05 ug/ml in [12] is 92.2%. In addition, the viability at 24 h, 10 ug/ml in data set [14] is 72.4%. Besides, in data set [18], the viability at 24 h, 50 ug/ml turned out to be 67%. For the same compound, the CC50 at 24 h in [22] was at least 100 µg/mL.
Consider `C=CCC/C(C)=N/Nc1nc(-c2ccc(OC)cc2)cs1`, for which the viability at 24 h, 5 ug/ml in data set [1] turned out to be 84%. The MIC in data set [2] is 0.5 µg/mL (≈ 1.66 µM); in data set [3], above 256 µg/mL; in [4] it was above 256 µg/mL; in data set [5] it was above 256 µg/mL; in data set [7], above 256 µg/mL; in data set [8], 2 µg/mL (≈ 6.64 µM). Moreover, the minimal inhibitory concentration (MIC) is 2 µg/mL (≈ 6.64 µM) in data set [10]; above 256 µg/mL in data set [13]; above 256 µg/mL in data set [15]; above 256 µg/mL in data set [16]; 2 µg/mL (≈ 6.64 µM) in data set [17]; 2 µg/mL (≈ 6.64 µM) in data set [19]. Further, the MIC is above 256 µg/mL in data set [20] and 0.5 µg/mL (≈ 1.66 µM) in [21]. In data set [6], the viability at 24 h, 0.005 ug/ml was 94%. Also, the viability at 24 h, 100 ug/ml in data set [9] was found to be 0%. For the same compound, in [11], the viability at 24 h, 0.5 ug/ml came out at 83%. In data set [12], the viability at 24 h, 0.05 ug/ml was 91.2%. The viability at 24 h, 10 ug/ml in data set [14] was 72.4%. Besides, the viability at 24 h, 50 ug/ml in data set [18] amounted to 0%. In addition, the CC50 at 24 h in data set [22] was determined as 35 µg/mL (≈ 116 µM).
On to `CCC/C(C)=N/Nc1nc(-c2ccc(OC)cc2)cs1`, for which, in data set [1], the viability at 24 h, 5 ug/ml stood at 83%. Further, the MIC in data set [2] was 0.25 µg/mL (≈ 0.864 µM); in data set [3], above 256 µg/mL; in data set [4], above 256 µg/mL; in data set [5] it was above 256 µg/mL; in [7] it was above 256 µg/mL; in data set [8] it was 2 µg/mL (≈ 6.91 µM). Besides, the MIC in [10] was 2 µg/mL (≈ 6.91 µM); in data set [13] it was above 256 µg/mL; in [15], above 256 µg/mL; in [16] it was above 256 µg/mL; in [17] it was 2 µg/mL (≈ 6.91 µM); in [19] it was 2 µg/mL (≈ 6.91 µM). Further, the MIC was above 256 µg/mL in data set [20] and 2 µg/mL (≈ 6.91 µM) in data set [21]. Further, in [6], the viability at 24 h, 0.005 ug/ml turned out to be 92%. Further, the viability at 24 h, 100 ug/ml in [9] was 0%. The viability at 24 h, 0.5 ug/ml in data set [11] is 88%. Also, the viability at 24 h, 0.05 ug/ml in data set [12] came to 90%. Also, the viability at 24 h, 10 ug/ml in data set [14] was found to be 75.5%. The viability at 24 h, 50 ug/ml in data set [18] turned out to be 0%. The CC50 at 24 h in data set [22] stood at 36 µg/mL (≈ 124 µM).
